Assay results as given in ChEMBL document CHEMBL1629439, “High-throughput identification of antibacterials against methicillin-resistant Staphylococcus aureus (MRSA) and the transglycosylase” (Bioorg Med Chem, 2010).
Converted amounts (≈) assume the structure as drawn.

What was measured:
[1] = tested on: Staphylococcus aureus; assay: Antimicrobial activity against oxacillin- and methicillin-resistant Staphylococcus aureus isolate Sa-OXA-R2 after 18 to 24 hrs by alamar blue assay; assay type: functional
Outline: (§1)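 Broth microdilution per NCCLS standard, Mueller-Hinton broth, 8-point twofold dilutions; exponentially growing cells at 5 10^5 cells/ml with compound, 18–24 h at 37 C; 20% Alamar blue added, fluorescence read; MIC90 taken as lowest concentration preventing at least 90% growth.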

[2] = tested on: Pseudomonas aeruginosa; assay: Antimicrobial activity against Pseudomonas aeruginosa ATCC 25619 after 18 to 24 hrs by alamar blue assay; assay type: functional; conditions: Pseudomonas aeruginosa, ATCC 25619; read-out: MIC
Outline: (§2)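 Broth microdilution per NCCLS in Mueller-Hinton broth, 8-point twofold dilutions, 384-well format. Exponential-phase cells at 5 × 10^5 cells/ml incubated with compound 18–24 h at 37 °C, then 20% Alamar blue added and fluorescence read. MIC90 taken as the lowest concentration preventing at least 90% bacterial growth.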

[3] = tested on: Staphylococcus aureus; assay: Antimicrobial activity against methicillin-resistant Staphylococcus aureus ATCC 33592 after 18 to 24 hrs by alamar blue assay; assay type: functional; conditions: Staphylococcus aureus, ATCC 33592; read-out: MIC; outline: as §1
[4] = tested on: Acinetobacter baumannii; assay: Antimicrobial activity against Acinetobacter baumannii ATCC 49139 after 18 to 24 hrs by alamar blue assay; assay type: functional; conditions: Acinetobacter baumannii, ATCC 49139; read-out: MIC; outline: as §2
[5] = tested on: Staphylococcus aureus; assay: Antimicrobial activity against methicillin-resistant Staphylococcus aureus isolate NTUH4722 after 18 to 24 hrs by alamar blue assay; assay type: functional; outline: as §1
[6] = tested on: Mycolicibacterium smegmatis; assay: Antimicrobial activity against Mycobacterium smegmatis BCRC 11565 after 18 to 24 hrs by alamar blue assay; assay type: functional; conditions: Mycolicibacterium smegmatis, BCRC 11565; read-out: MIC; outline: as §2
[7] = tested on: Staphylococcus aureus; assay: Antimicrobial activity against Staphylococcus aureus ATCC 29213 after 18 to 24 hrs by alamar blue assay
[8] = tested on: Escherichia coli; assay: Antimicrobial activity against Escherichia coli ATCC […] after 18 to 24 hrs by alamar blue assay; assay type: functional; conditions: Escherichia coli; read-out: MIC; outline: as §2
[9] = tested on: Serratia marcescens; assay: Antimicrobial activity against Serratia marcescens ATCC 14756 after 18 to 24 hrs by alamar blue assay; assay type: functional; conditions: Serratia marcescens, ATCC 14756; read-out: MIC; outline: as §2
[10] = tested on: Stenotrophomonas maltophilia; assay: Antimicrobial activity against Stenotrophomonas maltophilia ATCC 13637 after 18 to 24 hrs by alamar blue assay; assay type: functional; conditions: Stenotrophomonas maltophilia, ATCC 13637; read-out: MIC; outline: as §2
[11] = tested on: Bacillus subtilis; assay: Antimicrobial activity against Bacillus subtilis ATCC 23857 after 18 to 24 hrs by alamar blue assay; assay type: functional; outline: as §2

Row | Compound | MIC [1] | MIC [2] | MIC [3] | MIC [4] | MIC [5] | MIC [6] | MIC [7] | MIC [8] | MIC [9] | MIC [10] | MIC [11]
1 | CCOc1ccc2nc(NC(=O)c3ccc([N+](=O)[O-])o3)sc2c1 | 16 µg/mL (≈ 48 µM) | 128 µg/mL (≈ 384 µM) | 4 µg/mL (≈ 12 µM) | 12 µg/mL (≈ 36 µM) | 16 µg/mL (≈ 48 µM) | 0.5 µg/mL (≈ 1.5 µM) | 2 µg/mL (≈ 6 µM) | 256 µg/mL (≈ 768 µM) | 32 µg/mL (≈ 96 µM) | 32 µg/mL (≈ 96 µM) | 0.06 µg/mL (≈ 0.18 µM)
2 | CCc1cc(O)nc(N2NC(C)=CC2NC(=O)c2ccccc2Cl)n1 (stereo not given) | 1.2 µg/mL (≈ 3.34 µM) | > 256 µg/mL | 1.2 µg/mL (≈ 3.34 µM) | > 256 µg/mL | 1.2 µg/mL (≈ 3.34 µM) | 0.25 µg/mL (≈ 0.695 µM) | 1.2 µg/mL (≈ 3.34 µM) | > 256 µg/mL | > 256 µg/mL | > 256 µg/mL | 0.25 µg/mL (≈ 0.695 µM)
3 | O=C(Nc1cc(Cl)ccc1Cl)c1cc(Br)cc(Br)c1O | 0.5 µg/mL (≈ 1.14 µM) | 16 µg/mL (≈ 36.4 µM) | 1 µg/mL (≈ 2.27 µM) | 16 µg/mL (≈ 36.4 µM) | 0.5 µg/mL (≈ 1.14 µM) | 0.5 µg/mL (≈ 1.14 µM) | 1 µg/mL (≈ 2.27 µM) | 8 µg/mL (≈ 18.2 µM) | 16 µg/mL (≈ 36.4 µM) | 16 µg/mL (≈ 36.4 µM) | < 0.03 µg/mL
4 | CCc1ccccc1NS(=O)(=O)c1ccc2c(c1)NC(=O)C(C)S2 (stereo not given) | 1 µg/mL (≈ 2.76 µM) | > 256 µg/mL | 1 µg/mL (≈ 2.76 µM) | > 256 µg/mL | 32 µg/mL (≈ 88.3 µM) | > 64 µg/mL | 0.5 µg/mL (≈ 1.38 µM) | > 256 µg/mL | > 256 µg/mL | > 256 µg/mL | < 0.03 µg/mL
5 | CCc1cc(O)nc(N2NC(C)=CC2NC(=O)c2ccccc2F)n1 (stereo not given) | 1 µg/mL (≈ 2.91 µM) | > 256 µg/mL | 4 µg/mL (≈ 11.6 µM) | > 256 µg/mL | 2 µg/mL (≈ 5.82 µM) | 0.25 µg/mL (≈ 0.728 µM) | 1 µg/mL (≈ 2.91 µM) | > 256 µg/mL | > 256 µg/mL | > 256 µg/mL | 0.25 µg/mL (≈ 0.728 µM)
6 | CCCC(NC(=O)Cc1c(C)c2cc3c(-c4ccc(Cl)cc4)coc3c(C)c2oc1=O)C(=O)O (stereo not given) | 1.25 µg/mL (≈ 2.59 µM) | > 256 µg/mL | 2.5 µg/mL (≈ 5.19 µM) | > 256 µg/mL | 2.5 µg/mL (≈ 5.19 µM) | 1 µg/mL (≈ 2.07 µM) | 1.25 µg/mL (≈ 2.59 µM) | > 256 µg/mL | > 256 µg/mL | > 256 µg/mL | > 64 µg/mL
7 | O=C(Nc1nnc(-c2ccc(Br)cc2)o1)c1cccc(C(F)(F)F)c1 | 0.125 µg/mL (≈ 0.303 µM) | > 256 µg/mL | 1 µg/mL (≈ 2.43 µM) | > 256 µg/mL | 0.5 µg/mL (≈ 1.21 µM) | 0.5 µg/mL (≈ 1.21 µM) | 1 µg/mL (≈ 2.43 µM) | > 256 µg/mL | > 256 µg/mL | > 256 µg/mL | 0.5 µg/mL (≈ 1.21 µM)
8 | O=C(Nc1nnc(-c2ccc(Cl)cc2)o1)c1cccc(Cl)c1 | 0.125 µg/mL (≈ 0.374 µM) | > 256 µg/mL | 0.25 µg/mL (≈ 0.748 µM) | > 256 µg/mL | 0.125 µg/mL (≈ 0.374 µM) | 0.5 µg/mL (≈ 1.5 µM) | 0.5 µg/mL (≈ 1.5 µM) | > 256 µg/mL | > 256 µg/mL | > 256 µg/mL | 0.5 µg/mL (≈ 1.5 µM)
9 | Cc1c(CC(=O)N[C@@H](CCCNC(N)=O)C(=O)O)c(=O)oc2c(C)c3occ(-c4ccc(Cl)cc4)c3cc12 | 2.5 µg/mL (≈ 4.63 µM) | > 256 µg/mL | 2.5 µg/mL (≈ 4.63 µM) | > 256 µg/mL | 2.5 µg/mL (≈ 4.63 µM) | 1 µg/mL (≈ 1.85 µM) | 1.25 µg/mL (≈ 2.31 µM) | > 256 µg/mL | > 256 µg/mL | > 256 µg/mL | > 64 µg/mL
10 | O=C(Nc1ccc(-c2nc3ccccc3[nH]2)cc1)c1ccc([N+](=O)[O-])o1 | 4 µg/mL (≈ 11.5 µM) | 128 µg/mL (≈ 367 µM) | 0.25 µg/mL (≈ 0.718 µM) | 12 µg/mL (≈ 34.5 µM) | 8 µg/mL (≈ 23 µM) | 0.5 µg/mL (≈ 1.44 µM) | 0.125 µg/mL (≈ 0.359 µM) | 256 µg/mL (≈ 735 µM) | 32 µg/mL (≈ 91.9 µM) | 32 µg/mL (≈ 91.9 µM) | 0.06 µg/mL (≈ 0.172 µM)
11 | Cc1c(CC(=O)N[C@@H](C)C(=O)O)c(=O)oc2c(C)c3occ(-c4ccc(Cl)cc4)c3cc12 | 1.25 µg/mL (≈ 2.75 µM) | > 256 µg/mL | 1.25 µg/mL (≈ 2.75 µM) | > 256 µg/mL | 0.3 µg/mL (≈ 0.661 µM) | 1 µg/mL (≈ 2.2 µM) | 0.3 µg/mL (≈ 0.661 µM) | > 256 µg/mL | > 256 µg/mL | > 256 µg/mL | > 64 µg/mL
12 | O=C(Nc1cccc(Cl)c1)c1cc(Br)cc(Br)c1O | 8 µg/mL (≈ 19.7 µM) | 16 µg/mL (≈ 39.5 µM) | 2 µg/mL (≈ 4.93 µM) | 16 µg/mL (≈ 39.5 µM) | 2 µg/mL (≈ 4.93 µM) | 0.5 µg/mL (≈ 1.23 µM) | 2 µg/mL (≈ 4.93 µM) | 8 µg/mL (≈ 19.7 µM) | 16 µg/mL (≈ 39.5 µM) | 16 µg/mL (≈ 39.5 µM) | < 0.03 µg/mL
13 | CCc1ccccc1NS(=O)(=O)c1ccc2c(c1)NC(C)CC(=O)S2 (stereo not given) | > 64 µg/mL | > 256 µg/mL | 8 µg/mL (≈ 21.2 µM) | > 256 µg/mL | 4 µg/mL (≈ 10.6 µM) | > 64 µg/mL | 2 µg/mL (≈ 5.31 µM) | > 256 µg/mL | > 256 µg/mL | > 256 µg/mL | < 0.03 µg/mL
14 | O=C(Nc1nnc(-c2ccccc2Cl)o1)c1cccc(C(F)(F)F)c1 | 0.5 µg/mL (≈ 1.36 µM) | > 256 µg/mL | 0.5 µg/mL (≈ 1.36 µM) | > 256 µg/mL | 2 µg/mL (≈ 5.44 µM) | 0.5 µg/mL (≈ 1.36 µM) | 1 µg/mL (≈ 2.72 µM) | > 256 µg/mL | > 256 µg/mL | > 256 µg/mL | 0.5 µg/mL (≈ 1.36 µM)
15 | O=C1c2cc([N+](=O)[O-])cc3cc([N+](=O)[O-])cc(c23)C(=O)N1Nc1ccc(Cl)cc1 | 2.5 µg/mL (≈ 6.06 µM) | > 256 µg/mL | 2.5 µg/mL (≈ 6.06 µM) | > 256 µg/mL | 2.5 µg/mL (≈ 6.06 µM) | 4 µg/mL (≈ 9.69 µM) | 2.5 µg/mL (≈ 6.06 µM) | > 256 µg/mL | > 256 µg/mL | > 256 µg/mL | 4 µg/mL (≈ 9.69 µM)
